# Rows were chosen to be rich in hits. Some 1.8% of all compounds tested hit in one or more screens of this group.
# TDP2 inh: human TDP2 enzyme inhibitors, primary screen, biochemical, epi absorbance, recombinant enzyme; Tyrosyl-DNA phosphodiesterase 2 (Homo sapiens), O95551; T5PNP hydrolysis, p-nitrophenol absorbance 415 nm; inhibition, % at 12.8 µM; hit rate 0.34% among 370,000;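 active means inhibition above the mean of all tested compounds plus 3 SD, set per campaign, cut at about 25% in these data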;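 further: 0% = DMSO with enzyme and 100% = buffer with substrate but no TDP2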
#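 System: recombinant human TDP2 / Amount: 120 nM TDP2 per well / Also added: 5 mM T5PNP chromogenic substrate / Doses: 12.8 µM single point, 1% DMSO / Incubation: 2 h at 37 °C / Detection: p-Nitrophenol epi absorbance / Evaluation: % inhibition relative to enzyme-containing and enzyme-free wells / Repeats: singlicate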
# LEDGF integ inh: blockers of LEDGF/p75-dependent integrase strand transfer – biochemical, TR-FRET, high throughput, primary screen. TR-FRET IN-LEDGF/p75 DNA integration, Eu/Cy5. inhibition, % at 3.7 µM. hit rate 0.64% among 370,000;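 active means inhibition above the screen-wide mean plus 3 SD, cut at about 13% in these data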;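 further: signal is the Cy5 over europium emission ratio at 671 and 618 nm; 0% = plate median of compound wells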
# UHRF1 MBD2 ctr: UHRF1 methylated DNA binding inhibitors, primary screen, counter-screen for MBD2 inhibitor project, biochemical, TR-FRET, human UHRF1, single concentration; E3 ubiquitin-protein ligase UHRF1 (Homo sapiens), Q96T88; UHRF1 binding to methylated oligo; hit rate 0.75% among 370,000; inhibition, % at 4.4 µM; in the data active means inhibition above about 21%;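 further: UHRF1 SRA domain binding a hemimethylated CpG hairpin DNA probe; 0% = median of test compound wells and 100% = reference inhibitor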
# Target sequence (Q96T88 whole entry, looked up, the tested form may be a part): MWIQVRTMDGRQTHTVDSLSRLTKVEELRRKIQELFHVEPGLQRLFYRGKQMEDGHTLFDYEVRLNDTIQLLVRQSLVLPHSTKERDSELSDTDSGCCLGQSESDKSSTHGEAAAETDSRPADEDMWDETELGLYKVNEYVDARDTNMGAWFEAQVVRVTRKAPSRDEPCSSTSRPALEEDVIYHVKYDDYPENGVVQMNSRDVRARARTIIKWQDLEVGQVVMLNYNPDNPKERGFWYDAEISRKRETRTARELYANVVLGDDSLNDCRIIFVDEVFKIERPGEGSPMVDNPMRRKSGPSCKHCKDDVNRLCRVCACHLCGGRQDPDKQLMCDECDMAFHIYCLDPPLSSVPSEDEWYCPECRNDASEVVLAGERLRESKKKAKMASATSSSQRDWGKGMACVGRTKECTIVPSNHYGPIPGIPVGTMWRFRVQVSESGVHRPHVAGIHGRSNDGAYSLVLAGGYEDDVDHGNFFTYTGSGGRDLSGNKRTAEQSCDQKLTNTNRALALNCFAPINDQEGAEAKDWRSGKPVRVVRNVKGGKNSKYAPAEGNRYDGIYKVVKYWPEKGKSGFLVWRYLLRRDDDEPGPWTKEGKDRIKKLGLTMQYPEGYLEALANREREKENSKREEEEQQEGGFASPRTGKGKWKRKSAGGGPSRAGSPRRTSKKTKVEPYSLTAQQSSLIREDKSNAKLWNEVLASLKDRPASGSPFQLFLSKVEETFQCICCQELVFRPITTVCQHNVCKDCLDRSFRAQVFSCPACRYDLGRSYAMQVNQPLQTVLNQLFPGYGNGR
# core dimer inh: inhibitors of HCV core protein dimerization, primary screen, biochemical, TR-FRET, high-throughput | TR-FRET GST/Flag-core106 dimerization, 1536-well | inhibition, % at 5 µM | hit rate 0.33% among 300,000;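 active means inhibition above the mean of all tested compounds plus 3 SD, set per screening campaign, cut at about 45% in these data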
#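 Material: GST/Flag-tagged HCV core106 proteins. Incubation: 4 h, 22.5 °C incubation. Read-out basis: inhibition (%) from 671 over 617 nm ratio. Measured by: TR-FRET, excitation 340 nm, emission 617 and 671 nm.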
# MBD2 inh: inhibitors of MBD2 binding to methylated DNA, primary screen, biochemical, TR-FRET, DNA-binding domain, human | MBD2 binding to methylated oligonucleotide | inhibition, % at 4.4 µM | hit rate 0.31% among 370,000; in the data active means inhibition above about 13%
# IN multimer act: HIV-1 IN multimer formation enhancers, counter-screen for LEDGF/p75 integration inhibitor project, biochemical, TR-FRET; shares compounds with LEDGF integ inh; TR-FRET HIV-1 integrase multimerization; activation, % at 7.7 µM; hit rate 17% among 2,000; AID 1053131, 2014; in the data active means activation above about 8.9%
# TR-FRET interf: TR-FRET optical interference artefacts, confirmation, artefact control for LEDGF/p75-dependent integration inhibitor project, biochemical, HIV-1 IN multimerization. shares compounds with LEDGF integ inh. TR-FRET optical interference counterscreen. inhibition, % at 7.7 µM. 2,000 tested, under 10 active;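 active means inhibition above the mean over all tested compounds plus 3 SD, which no compound reached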;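 further: 0% = integrase with antibodies and DMSO and 100% = antibodies without integrase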
# LEDGF integ conf: inhibitors of HIV-1 IN-LEDGF/p75 DNA integration, confirmation, biochemical, TR-FRET; TR-FRET LEDGF/p75-dependent HIV-1 integration; hit rate 36% among 2,000; inhibition, % at 3.7 µM; shares compounds with LEDGF integ inh; in the data active means inhibition above about 14%
# * hit, by the source's call; . = no result given.
SMILES,TDP2 inh,LEDGF integ inh,UHRF1 MBD2 ctr,core dimer inh,MBD2 inh,IN multimer act,TR-FRET interf,LEDGF integ conf
C=CCc1cc(C=Nc2ccc(N3CCOCC3)cc2)cc(OCC)c1O,24,25*,2,.,-3,5,-17,-14
CN(C)c1ncnc2c1ncn2[C@H]1CN(Cc2cccnc2)C[C@@H](CO)O1,4,52*,-1,.,1,-1,5,-6
COc1cc(CCC(=O)NCc2ccc3c(c2)OCO3)cc(OC)c1OC,12,29*,0,-3,8,0,1,-5
COc1cc(Cn2cc([C@]34C[C@H]5C(=O)N(C)CC(=O)N5[C@H]3N(S(=O)(=O)c3ccccc3)c3ccccc34)c3ccccc32)cc(OC)c1,2,-1,3,.,6,.,.,.
CCOC(=O)C1=C(C)N(C)C(=O)NC1c1cc2c(cc1[N+](=O)[O-])OCO2 (configuration not stated),13,14*,8,3,5,10*,-37,2
O=C(CSc1nnc(-c2ccco2)o1)c1ccccc1,-3,3,0,23,-3,.,.,.
COc1ccc(Cn2cc(CN3[C@@H](Cc4ccccc4)COc4cc(Br)ccc4S3(=O)=O)nn2)cc1,-1,-5,-1,.,4,.,.,.
Cc1ccc2ccc(C)[n+](CCCS(=O)(=O)[O-])c2c1,4,-4,1,6,-3,.,.,.
O=C1CCC(=O)N1c1ccc(NCCc2cccc(F)c2)c([N+](=O)[O-])c1,-13,2,0,-7,0,.,.,.
CC1=CC(=O)C=CC1=Nc1ccc(N(C)C)cc1,-5,27*,1,.,-8,5,-19,2
NC(c1csc(Nc2cc(Oc3ccccc3)ncn2)n1)C1CCCCC1 (configuration not stated),-10,13*,-2,.,-7,0,1,-7
COC1=C[C@H](C(=O)NCCNC(C)=O)[C@@]2(C)Cc3ccccc3[C@H]2CC1=O,-7,0,-1,.,1,.,.,.
Cn1cc(Cl)c(-c2n[nH]c(=S)n2-c2ccccc2)n1,2,-2,2,-3,-2,.,.,.
CCCCCCCCN1CCS(=O)(=O)N(Cc2ccc(OC)cc2)C(C(=O)OC)C1 (configuration not stated),-3,-1,-1,.,-3,.,.,.
O=C(CSc1nc2ccccc2o1)N/N=C/c1ccc(O)c(O)c1,-20,17*,4,-5,-3,62*,-221,73*
COC(=O)[C@]12C[C@H](CC(=O)NCc3cccs3)C(=O)N(Cc3ccco3)C1=C[C@H](COCc1ccccc1)O[C@@H]2C,10,-3,0,.,2,.,.,.
O=C1CC(SC(=S)C2CCCC2=O)C(=O)N1 (configuration not stated),15,24*,54*,.,17*,7,-37,22*
Cc1csc(NC(=O)c2cc(-c3ccco3)nc3ccccc23)n1,-14,26*,14,34,5,11*,-56,48*
CCOc1ccccc1OCC(=O)NNC(=O)Cn1cnc2c1c(=O)n(C)c(=O)n2C,-4,14*,-2,2,-1,-1,5,3
COc1ccccc1CNc1ccc2c(c1)OC[C@H](CC(C)C)NS2(=O)=O,-1,20*,-4,.,3,3,-10,-4
COc1ccccc1NC(=O)N1CCN(CCc2ccccc2)CC1,-6,-2,0,0,-3,.,.,.
C[C@H]1COc2cc(N3CCCCC3)ccc2S(=O)(=O)N1,6,4,5,.,-3,.,.,.
O=C(CC1C=CCC1)OCCN1CCN(C2CN(Cc3cn(Cc4ccccc4Cl)nn3)S(=O)(=O)C2)CC1 (configuration not stated),0,4,3,.,0,.,.,.
COc1ccc([C@H]2C[C@H](O)[C@@H](n3cc(COC(=O)c4ccccc4)nn3)CN2CC2CCCCC2)cc1,-4,28*,2,.,1,-1,3,-1
O=C(Cn1c(-c2ccccc2Cl)nc2ccccc21)Nc1cccc(Cl)c1,-1,3,-1,3,0,.,.,.
SMILES,TDP2 inh,LEDGF integ inh,UHRF1 MBD2 ctr,core dimer inh,MBD2 inh,IN multimer act,TR-FRET interf,LEDGF integ conf
Clc1cccc(Oc2cnns2)c1Cl,6,17*,3,3,1,2,-7,-5
CC(=O)C1(C(=O)NCc2ccccc2)CC(c2ccccc2C(F)(F)F)=NO1 (configuration not stated),-8,2,-2,.,1,.,.,.
O=C(NCCCO)c1ccc(CSc2nc3ccccc3[nH]2)cc1,-5,17*,1,0,5,0,0,-5
CCSCC1COC(c2cccn2Cc2ccc(C)cc2)=N1 (configuration not stated),9,-3,-1,-3,2,.,.,.
CC(C)(C)C(=O)OC12CCCN(C1)/C(=C/c1ccc(C#N)cc1)C2 (configuration not stated),2,1,3,.,-4,.,.,.
Oc1ccc(/C=N/Nc2ccc(Cl)nn2)c(O)c1O,11,70*,21*,-22,6,31*,-111,62*
Cc1ccc(NCC(=O)c2ccccc2)cc1Cl,-2,-4,-1,0,1,.,.,.
COc1ccccc1Nc1nc(N)nc(CN2CCC(Cc3ccccc3)CC2)n1,-9,15*,9,-2,10,0,2,6
Cc1cc(SCC(=O)c2ccc(O)c(O)c2)n2nc(C)c(-c3ccccc3)c2n1,-19,17*,-3,10,-1,0,2,12
O=C(NC1CCCCN(Cc2ccc(OC(F)(F)F)cc2)C1=O)c1ccc(F)c(F)c1 (configuration not stated),6,-2,-2,.,-4,.,.,.
Cn1c(SCc2ccc(C(C)(C)C)cc2)nnc1-c1ccco1,1,2,-2,.,-2,.,.,.

# High-throughput results from PubChem.
